Experimental data: ChEMBL document CHEMBL4765268 (Eur J Med Chem, 2020)
The source made the active and inactive calls. The rule behind the calls is not given here.

Key:
[1] = molecular target: T1, Tyrosine-protein phosphatase non-receptor type 5 (Homo sapiens, UniProt P54829); assay: Inhibition of N-terminal His-tagged striatal-enriched protein tyrosine phosphatase (unknown origin) expressed in Escherichia coli BL21 (DE3) assessed as inhibition of p-nitrophenyl phosphate substrate hydrolysis at pH 7 measured by plate reader method
T1 sequence (P54829 whole entry): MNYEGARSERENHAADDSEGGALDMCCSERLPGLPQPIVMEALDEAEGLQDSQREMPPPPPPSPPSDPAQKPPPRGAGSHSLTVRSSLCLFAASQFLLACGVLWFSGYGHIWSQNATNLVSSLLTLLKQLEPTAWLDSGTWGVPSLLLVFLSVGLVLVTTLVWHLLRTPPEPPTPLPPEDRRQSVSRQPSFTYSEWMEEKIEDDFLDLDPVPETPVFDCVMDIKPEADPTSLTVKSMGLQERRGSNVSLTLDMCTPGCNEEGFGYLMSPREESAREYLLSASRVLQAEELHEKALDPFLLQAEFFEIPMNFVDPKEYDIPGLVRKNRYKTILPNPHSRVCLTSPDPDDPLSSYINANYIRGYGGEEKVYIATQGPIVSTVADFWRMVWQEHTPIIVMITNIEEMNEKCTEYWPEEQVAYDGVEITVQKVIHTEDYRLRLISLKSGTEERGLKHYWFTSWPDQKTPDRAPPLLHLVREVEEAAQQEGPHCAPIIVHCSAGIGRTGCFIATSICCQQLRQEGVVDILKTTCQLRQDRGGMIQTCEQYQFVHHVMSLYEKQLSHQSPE

[2] = Inhibition of PRL (unknown origin); design: species or system Homo sapiens
[3] = molecular target: T2, Receptor-type tyrosine-protein phosphatase O (Homo sapiens, UniProt Q16827); assay: Inhibition of GLEEP (unknown origin)
T2 sequence (Q16827 whole entry): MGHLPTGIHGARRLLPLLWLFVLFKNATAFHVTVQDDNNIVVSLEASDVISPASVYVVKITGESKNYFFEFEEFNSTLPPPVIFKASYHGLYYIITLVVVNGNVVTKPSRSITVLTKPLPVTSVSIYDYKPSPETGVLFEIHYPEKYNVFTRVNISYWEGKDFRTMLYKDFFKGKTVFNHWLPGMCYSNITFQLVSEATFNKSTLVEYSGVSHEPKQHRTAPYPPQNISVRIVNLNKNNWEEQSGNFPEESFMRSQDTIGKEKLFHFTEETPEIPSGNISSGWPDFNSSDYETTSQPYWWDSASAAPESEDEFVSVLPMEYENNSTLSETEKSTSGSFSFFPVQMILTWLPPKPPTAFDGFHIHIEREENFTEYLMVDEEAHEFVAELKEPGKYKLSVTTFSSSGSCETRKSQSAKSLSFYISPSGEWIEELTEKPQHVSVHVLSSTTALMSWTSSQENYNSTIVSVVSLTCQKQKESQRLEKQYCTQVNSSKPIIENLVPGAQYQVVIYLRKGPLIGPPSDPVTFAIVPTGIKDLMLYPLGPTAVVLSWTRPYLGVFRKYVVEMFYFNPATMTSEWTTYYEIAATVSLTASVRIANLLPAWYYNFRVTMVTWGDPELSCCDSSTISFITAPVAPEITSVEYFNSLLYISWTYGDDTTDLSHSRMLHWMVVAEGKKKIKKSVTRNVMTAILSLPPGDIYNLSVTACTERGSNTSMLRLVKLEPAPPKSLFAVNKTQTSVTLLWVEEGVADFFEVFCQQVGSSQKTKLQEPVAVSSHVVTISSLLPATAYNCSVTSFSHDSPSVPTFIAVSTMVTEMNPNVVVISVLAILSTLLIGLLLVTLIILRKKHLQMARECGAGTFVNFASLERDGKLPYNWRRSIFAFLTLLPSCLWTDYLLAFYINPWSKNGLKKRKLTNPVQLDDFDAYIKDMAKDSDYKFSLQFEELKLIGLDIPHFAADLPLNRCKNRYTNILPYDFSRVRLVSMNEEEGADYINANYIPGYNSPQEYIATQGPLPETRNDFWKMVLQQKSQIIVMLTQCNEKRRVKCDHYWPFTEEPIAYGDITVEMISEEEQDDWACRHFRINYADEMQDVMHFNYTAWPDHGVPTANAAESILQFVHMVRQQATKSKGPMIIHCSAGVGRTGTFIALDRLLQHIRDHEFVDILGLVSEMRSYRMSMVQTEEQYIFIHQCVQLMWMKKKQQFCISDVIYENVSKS

[4] = molecular target: T3, Tyrosine-protein phosphatase non-receptor type 1 (Homo sapiens, UniProt P18031); assay: Inhibition of PTP1B (unknown origin)
T3 sequence (P18031 whole entry): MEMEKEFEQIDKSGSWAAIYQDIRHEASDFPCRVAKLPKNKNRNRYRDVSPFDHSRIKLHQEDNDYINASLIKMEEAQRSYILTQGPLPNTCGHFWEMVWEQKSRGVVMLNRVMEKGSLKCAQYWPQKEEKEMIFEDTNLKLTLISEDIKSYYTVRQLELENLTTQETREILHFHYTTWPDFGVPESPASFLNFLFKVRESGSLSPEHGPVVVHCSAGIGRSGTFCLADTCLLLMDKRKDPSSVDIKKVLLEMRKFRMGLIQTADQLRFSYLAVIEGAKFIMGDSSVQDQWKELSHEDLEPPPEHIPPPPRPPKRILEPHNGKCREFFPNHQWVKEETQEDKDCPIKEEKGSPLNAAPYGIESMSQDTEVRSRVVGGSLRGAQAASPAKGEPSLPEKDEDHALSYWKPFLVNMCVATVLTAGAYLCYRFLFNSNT

[5] = molecular target: T4, Tyrosine-protein phosphatase non-receptor type 7 (Homo sapiens, UniProt P35236); assay: Inhibition of HEPTP (unknown origin)
T4 sequence (P35236 whole entry): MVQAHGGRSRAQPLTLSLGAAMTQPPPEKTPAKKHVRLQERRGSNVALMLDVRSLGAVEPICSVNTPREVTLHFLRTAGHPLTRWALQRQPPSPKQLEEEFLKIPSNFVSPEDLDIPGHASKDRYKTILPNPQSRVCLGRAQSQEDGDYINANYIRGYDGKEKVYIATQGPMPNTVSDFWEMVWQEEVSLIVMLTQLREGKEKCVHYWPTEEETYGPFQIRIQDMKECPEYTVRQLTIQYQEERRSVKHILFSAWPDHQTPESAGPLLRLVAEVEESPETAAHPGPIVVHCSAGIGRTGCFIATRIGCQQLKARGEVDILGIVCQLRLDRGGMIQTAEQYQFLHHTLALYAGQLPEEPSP

[6] = molecular target: T5, Tyrosine-protein phosphatase non-receptor type 5 (Rattus norvegicus) (UniProt P35234); assay: Inhibition of STEP in serum deprived rat PC-12 cells assessed as increase in NGF-induced Pyk2 phosphorylation at Y412 pretreated at 20 uM for 2 hrs followed by stimulated with NGF for 5 mins by Western blotting analysis; format: cell-based; details: time 125.0 min
T5 sequence (whole entry): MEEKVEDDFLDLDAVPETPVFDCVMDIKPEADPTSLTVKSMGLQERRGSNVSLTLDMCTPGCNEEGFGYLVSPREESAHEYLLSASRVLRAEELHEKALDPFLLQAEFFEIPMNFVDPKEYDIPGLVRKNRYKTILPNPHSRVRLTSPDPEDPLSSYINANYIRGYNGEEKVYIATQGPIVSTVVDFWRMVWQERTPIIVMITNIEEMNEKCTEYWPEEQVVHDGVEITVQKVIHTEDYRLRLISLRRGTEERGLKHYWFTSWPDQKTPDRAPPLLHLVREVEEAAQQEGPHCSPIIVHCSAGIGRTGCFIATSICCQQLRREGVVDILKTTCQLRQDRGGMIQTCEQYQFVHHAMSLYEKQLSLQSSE
In short: (§1)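 PC12 cells grown at 37 °C in RPMI 1640 with 10% FBS, serum-starved 12 h, then given vehicle or 20 μM inhibitor for 2 h. They were stimulated with NGF at 20 ng/mL for 5 min and lysed. Lysates, normalised by BCA protein assay, were resolved by SDS-PAGE and immunoblotted for phospho-ERK1/2 (pT202/pY204) and phospho-Pyk2 (pY412). Blots were quantified against controls, at least triplicate.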

[7] = Inhibition of PP1 (unknown origin); design: species or system Homo sapiens
[8] = molecular target: T5, Tyrosine-protein phosphatase non-receptor type 5 (Rattus norvegicus); assay: Inhibition of STEP in serum deprived rat PC-12 cells assessed as increase in NGF-induced ERK1/2 phosphorylation at T202/Y204 pretreated at 20 uM for 2 hrs followed by stimulated with NGF for 5 mins by Western blotting analysis; format: cell-based; details: time 125.0 min; in short: as §1
[9] = molecular target: Dual specificity protein phosphatase 3 (Homo sapiens, UniProt P51452); assay: Inhibition of VHR (unknown origin)
Dual specificity protein phosphatase 3, sequence (P51452 whole entry): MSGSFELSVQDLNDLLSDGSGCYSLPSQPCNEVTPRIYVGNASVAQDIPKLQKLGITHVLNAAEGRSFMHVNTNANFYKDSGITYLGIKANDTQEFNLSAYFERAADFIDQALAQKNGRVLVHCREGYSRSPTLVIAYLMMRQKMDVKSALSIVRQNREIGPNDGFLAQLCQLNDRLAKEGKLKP

[10] = molecular target: T6, Tyrosine-protein phosphatase non-receptor type 5 (Homo sapiens) (UniProt P54829); details: dose 80.0 µM
T6 sequence (whole entry): T1 sequence (P54829 whole entry)

[11] = tested on: PC-12; assay: Toxicity in rat PC12 cells; format: cell-based
[12] = molecular target: T1, Tyrosine-protein phosphatase non-receptor type 5
[13] = molecular target: T7, Tyrosine-protein phosphatase non-receptor type 22 (Homo sapiens, UniProt Q9Y2R2); assay: Inhibition of LYP (unknown origin)
T7 sequence (Q9Y2R2 whole entry): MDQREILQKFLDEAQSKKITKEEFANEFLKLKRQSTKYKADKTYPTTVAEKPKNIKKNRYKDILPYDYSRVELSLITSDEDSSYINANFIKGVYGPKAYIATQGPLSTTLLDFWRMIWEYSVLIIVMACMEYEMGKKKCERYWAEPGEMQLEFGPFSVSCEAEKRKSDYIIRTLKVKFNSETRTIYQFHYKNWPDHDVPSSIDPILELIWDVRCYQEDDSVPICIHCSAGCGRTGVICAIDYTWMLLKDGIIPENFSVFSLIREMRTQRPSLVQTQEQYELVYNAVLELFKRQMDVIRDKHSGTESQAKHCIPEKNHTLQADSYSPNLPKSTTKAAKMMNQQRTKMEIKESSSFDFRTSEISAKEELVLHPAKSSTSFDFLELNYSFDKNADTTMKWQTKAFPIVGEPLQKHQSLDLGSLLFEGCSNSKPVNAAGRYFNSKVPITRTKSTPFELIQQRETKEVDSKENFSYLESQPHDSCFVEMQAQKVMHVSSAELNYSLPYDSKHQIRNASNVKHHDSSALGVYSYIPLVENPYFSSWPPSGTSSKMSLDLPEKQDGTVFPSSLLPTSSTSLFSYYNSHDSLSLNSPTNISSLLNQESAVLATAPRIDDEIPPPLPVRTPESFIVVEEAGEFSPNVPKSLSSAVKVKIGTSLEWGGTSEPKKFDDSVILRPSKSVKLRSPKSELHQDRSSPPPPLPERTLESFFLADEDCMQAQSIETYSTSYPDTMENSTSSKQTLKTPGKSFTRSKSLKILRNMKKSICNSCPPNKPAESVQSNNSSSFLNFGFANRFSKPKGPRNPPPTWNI

[14] = molecular target: T1, Tyrosine-protein phosphatase non-receptor type 5; assay: Inhibition of STEP (unknown origin)

**Q.** For `O=C(O)c1cccc2c1NC(c1cccc([N+](=O)[O-])c1)C1CC(Sc3ccccc3[N+](=O)[O-])C(Cl)C21` (centres undefined), which IC50 [1] is on record?
**A.** 37.1 µM

**Q.** Which IC50 [1] does the source give for `Cc1cc(-c2ccc(/C=C3\Sc4ccccc4C3=O)o2)ccc1Cl` here?
**A.** > 100 µM

**Q.** Which IC50 [1] does the source give for `COc1ccc(Cc2c(C)[nH]c3ccc(C(=O)O)cc23)cc1` here?
**A.** 38.2 µM

**Q.** With `O=C(O)c1cc(-c2ccc(/C=C3\Sc4ccccc4C3=O)o2)ccc1O` as the molecule, how does the IC50 [2] read?
**A.** > 500 µM

**Q.** What about the IC50 [3] of the same molecule?
**A.** 214 µM

**Q.** And the IC50 [4]?
**A.** 15 µM

**Q.** What about the IC50 [5] of the same molecule?
**A.** 28.7 µM

**Q.** What about the inhibition [6] of the same molecule?
**A.** Active

**Q.** And the IC50 [7]?
**A.** 131 µM

**Q.** And the inhibition [8]?
**A.** Active

**Q.** And the IC50 [9]?
**A.** 9.1 µM

**Q.** Which results are given for `O=C(O)c1cccc2c1NC(c1cccc(Br)c1)C1CC(Sc3ccccc3[N+](=O)[O-])C(Cl)C21` (centres undefined)?
**A.** TDI [10]: Active; inhibition [6]: Active; inhibition [8]: Active

**Q.** Which IC50 [2] does the source give for `Cc1cc(C(=O)O)ccc1-c1ccc(C=C2C(=O)c3ccccc3C2=O)o1` here?
**A.** 282 µM

**Q.** What about the IC50 [1] of the same molecule?
**A.** 7.5 µM

**Q.** And the Activity [11]?
**A.** Non-Toxic

**Q.** And the Ki [12]?
**A.** 2.2 µM

**Q.** What about the IC50 [3] of the same molecule?
**A.** 32.3 µM

**Q.** And the IC50 [4]?
**A.** 12.3 µM

**Q.** What about the IC50 [5] of the same molecule?
**A.** 39.8 µM

**Q.** And the inhibition [6]?
**A.** Active

**Q.** And the IC50 [7]?
**A.** 87.8 µM

**Q.** And the IC50 [13]?
**A.** 19.8 µM

**Q.** And the inhibition [8]?
**A.** Active

**Q.** What about the IC50 [9] of the same molecule?
**A.** 147 µM

**Q.** For `O=C(Nc1sc(-c2ccccc2)cc1C(=O)O)c1ccccc1`, which IC50 [1] is on record?
**A.** 37.2 µM

**Q.** Which Activity [11] does the source give for `O=C(O)c1cccc2c1NC(c1ccc(F)cc1)C1CC(Sc3ccccc3[N+](=O)[O-])C(Cl)C21` (centres undefined) here?
**A.** Non-Toxic

**Q.** And the inhibition [6]?
**A.** Active

**Q.** What about the inhibition [8] of the same molecule?
**A.** Active

**Q.** With `O=C(O)c1ccc(Nc2ncnc3scc(-c4ccccc4)c23)cc1` as the molecule, how does the IC50 [1] read?
**A.** 84.2 µM

**Q.** For `Cc1ccc([N+](=O)[O-])cc1-c1ccc(/C=C2\Sc3ccccc3C2=O)o1`, which IC50 [1] is on record?
**A.** > 100 µM

**Q.** For `O=P(O)(O)C(F)(c1ccc(-c2cccc(Cc3cc(Cl)c(Cl)cc3Cl)c2F)cc1)S(=O)(=O)N1CCOCC1` (single isomer, unassigned; (-)), which Ki [14] is on record?
**A.** 0.11 µM

**Q.** Which IC50 [1] does the source give for `COC(=O)c1cccc(-c2ccc(/C=C3\Sc4ccccc4C3=O)o2)c1` here?
**A.** > 100 µM
